Laboratory results as given in ChEMBL document CHEMBL3421532, “Synthesis and antiproliferative activity of α-branched α,β-unsaturated ketones in human hematological and solid cancer cell lines” (Eur J Med Chem, 2015).
pIC50: −log10 of the molar value. The source made the active and inactive calls. No cut-off for these calls is given here.

Tests used:
Type in all cases: functional, cell-based
A549 [1] = assay: Antiproliferative activity against human A549 cells assessed as cell growth inhibition after 48 hrs by XTT assay; conditions: A549, 48 h
Outline: (§1)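 NB4 grown in RPMI 1640 with 10% FBS and penicillin/streptomycin, A549 and MCF-7 in DMEM, all at 37 °C and 5% CO2. Cells seeded at 1.5∙10⁴ (NB4) or 1.0∙10⁴ (A549, MCF-7) per well. Adherent lines dosed 24 h after plating, NB4 shortly after. Triplicate concentrations from 0.1 to 100, DMSO control at 0.5% v/v. After 48 h exposure, XTT added for 2 h. A450 minus A690 read, GI50 reported with SE.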

MCF7 [2] = assay: Antiproliferative activity against human MCF7 cells assessed as cell growth inhibition after 48 hrs by XTT assay; conditions: MCF7, 48 h; outline: as §1
[3] = Antiproliferative activity against human NB4 cells assessed as cell growth inhibition after 48 hrs by XTT assay; conditions: NB-4, 48 h; outline: as §1
MCF7 [4] = assay: Cell cycle arrest in human MCF7 cells assessed as increase in cell population at S phase at 10 uM after 48 hrs by flow cytometry
Outline: (§2)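 Cells seeded in 6-well plates at 1∙10⁶ (NB4) or 0.45∙10⁶ (A549, MCF-7) per well. Treated for 48 h at 10 (NB4, MCF-7), 20 and 30 (A549), or, for NB4, a lower 5; DMSO solvent control. Cell cycle phase distribution and sub-G1 measured by flow cytometry. Mean of two independent experiments.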

A549 [5] = assay: Cell cycle arrest in human A549 cells assessed as slight increase in cell accumulation at G2/M phase at 20 uM after 48 hrs by flow cytometry; outline: as §2
A549 [6] = assay: Cell cycle arrest in human A549 cells assessed as increase in cell population at S phase at 30 uM after 48 hrs by flow cytometry; outline: as §2
MCF7 [7] = assay: Cell cycle arrest in human MCF7 cells assessed as increase in cell population at G2/M phase at 10 uM after 48 hrs by flow cytometry; outline: as §2
A549 [8] = assay: Cell cycle arrest in human A549 cells assessed as slight increase in cell population at S phase at 20 uM after 48 hrs by flow cytometry; outline: as §2
A549 [9] = assay: Induction of apoptosis in human A549 cells at 20 to 30 uM after 24 to 48 hrs by annexin V binding assay
Outline: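 Cells seeded in 6-well plates at 1∙10⁶ (NB4) or 0.45∙10⁶ (A549, MCF-7) per well. Treated at 5 (NB4), 20 and 30 (A549) or 10 (MCF-7). Apoptotic cell percentage measured by annexin V binding after 24 and 48 h. Mean of two independent experiments.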

In the case of `C=C(C(=O)c1ccc(OC)cc1)C(OC(=O)c1ccccc1)c1ccccc1[N+](=O)[O-]` (stereo not given), the pIC50 (A549 [1]) was 4.34, the pIC50 (MCF7 [2]) was 4.93 and the pIC50 [3] was 4.90.

For `C=C(C(=O)c1ccc(OC)cc1)C(OC(C)=O)c1ccccc1F` (stereo not given), the pIC50 (A549 [1]) was 4.17, the pIC50 (MCF7 [2]) was 4.74 and the pIC50 [3] was 5.02.

`CC(=O)OC/C(=C/c1ccc(Cl)cc1Cl)C(=O)c1ccccc1` gave a pIC50 (A549 [1]) of 4.13, a pIC50 (MCF7 [2]) of 4.50 and a pIC50 [3] of 4.90.

In the case of `C=C(C(=O)c1ccc(OC)cc1)C(OC(C)=O)c1c(F)c(F)c(F)c(F)c1F` (stereo not given), the Activity (MCF7 [4]) was “Active”, the Activity (A549 [5]) was “Active” and the pIC50 (A549 [1]) was 4.83. For the same compound, the Activity (A549 [6]) was “Active”, the pIC50 (MCF7 [2]) was 5.17 and the Activity (MCF7 [7]) was “Active”. The Activity (A549 [8]) was “Active”, the Activity (A549 [9]) was “Active” and the pIC50 [3] was 4.90.

For `C=C(C/C(=C\c1ccccc1)C(=O)c1ccc(OC)cc1)C(=O)c1ccc(OC)cc1`, the pIC50 (A549 [1]) was 4.64, the pIC50 (MCF7 [2]) was 5.13 and the pIC50 [3] was 5.13.

With `CCC(/C=C(\CCOC(C)=O)C(=O)c1ccc(OC)cc1)CC` the pIC50 (A549 [1]) was under 4.00, the pIC50 (MCF7 [2]) was under 4.00 and the pIC50 [3] was 4.04.

`CCC(/C=C(\COC(=O)c1ccccc1)C(=O)c1ccc(OC)cc1)CC` gave a pIC50 (A549 [1]) of under 4.00, a pIC50 (MCF7 [2]) of 4.55 and a pIC50 [3] of 4.57.

Compound `C=C(C(=O)c1ccc(OC)cc1)C(OC(=O)c1ccccc1)c1ccccc1Cl` (stereo not given) has a pIC50 (A549 [1]) of 4.52, a pIC50 (MCF7 [2]) of 4.44 and a pIC50 [3] of 5.07.

`COc1ccc(C(=O)/C(=C/c2ccccc2F)CCOC(C)=O)cc1` showed a pIC50 (A549 [1]) of under 4.00, a pIC50 (MCF7 [2]) of under 4.00 and a pIC50 [3] of under 4.00.

`COc1ccc(C(=O)/C(=C/c2ccc([N+](=O)[O-])cc2)CCOC(C)=O)cc1` gave a pIC50 (A549 [1]) of under 4.00, a pIC50 (MCF7 [2]) of under 4.00 and a pIC50 [3] of under 4.00.

With `C=C(C(=O)c1ccc(OC)cc1OC)C(OC(C)=O)c1ccccc1[N+](=O)[O-]` (stereo not given) the pIC50 (A549 [1]) was under 4.00, the pIC50 (MCF7 [2]) was 4.15 and the pIC50 [3] was 5.06.

Compound `C=C(C(=O)c1ccc(OC)cc1)C(OC(=O)c1ccccc1)c1ccc([N+](=O)[O-])cc1` (stereo not given) has a pIC50 (A549 [1]) of 4.18, a pIC50 (MCF7 [2]) of 4.25 and a pIC50 [3] of 4.88.

For `CC(=O)OC/C(=C\c1ccc(Cl)cc1Cl)C(=O)c1ccccc1`, the Activity (MCF7 [4]) was “Active”, the pIC50 (A549 [1]) was 4.01 and the pIC50 (MCF7 [2]) was 5.06. For the same compound, the Activity (MCF7 [7]) was “Active” and the pIC50 [3] was 5.18.

`C=C(C(=O)c1ccc(OC)cc1)C(O)c1ccc(Cl)cc1Cl` (stereo not given) showed a pIC50 (A549 [1]) of 4.15, a pIC50 (MCF7 [2]) of 5.05 and a pIC50 [3] of 4.58.

In the case of `COc1ccc(C(=O)/C(=C/c2ccc(Cl)cc2)CC(C)C)cc1`, the pIC50 (A549 [1]) was under 4.00, the pIC50 (MCF7 [2]) was under 4.00 and the pIC50 [3] was 4.92.

In the case of `COc1ccc(C(=O)/C(=C/C2CCCCC2)CCOC(C)=O)cc1`, the pIC50 (A549 [1]) was under 4.00, the pIC50 (MCF7 [2]) was under 4.00 and the pIC50 [3] was under 4.00.

With `C=C(C(=O)c1ccc(OC)cc1)C(OC(=O)c1ccccc1)c1ccccc1F` (stereo not given) the pIC50 (A549 [1]) was 4.13, the pIC50 (MCF7 [2]) was 4.47 and the pIC50 [3] was 4.84.

In the case of `C=C(C(=O)c1ccc(OC)cc1)C(OC(=O)c1ccccc1)C1CCCCC1` (stereo not given), the pIC50 (A549 [1]) was 4.21, the pIC50 (MCF7 [2]) was 4.46 and the pIC50 [3] was 5.00.

With `COc1ccc(C(=O)/C(=C/c2ccccc2Cl)COC(=O)c2ccccc2)cc1` the Activity (MCF7 [4]) was “Active”, the Activity (A549 [5]) was “Active” and the pIC50 (A549 [1]) was 4.70. The Activity (A549 [6]) was “Active”, the pIC50 (MCF7 [2]) was 5.05 and the Activity (MCF7 [7]) was “Active”. The Activity (A549 [8]) was “Active”, the Activity (A549 [9]) was “Active” and the pIC50 [3] was 5.15.

In the case of `C=C(C(=O)c1ccc(OC)cc1)C(OC(=O)c1ccccc1)C(CC)CC` (stereo not given), the pIC50 (A549 [1]) was 4.45, the pIC50 (MCF7 [2]) was 4.75 and the pIC50 [3] was 4.89.

Compound `C=C(C(=O)c1ccc(OC)cc1)C(OC(C)=O)c1ccc([N+](=O)[O-])cc1` (stereo not given) has a pIC50 (A549 [1]) of 4.67, a pIC50 (MCF7 [2]) of 5.21 and a pIC50 [3] of 4.99.

For `COc1ccc(C(=O)/C(=C/c2ccc(C(F)(F)F)cc2)CC2CCCCC2)cc1`, the pIC50 (A549 [1]) was under 4.00, the pIC50 (MCF7 [2]) was under 4.00 and the pIC50 [3] was 4.74.

In the case of `COc1ccc(C(=O)/C(=C/c2ccc(Cl)cc2Cl)CN2CCOCC2)cc1`, the pIC50 (A549 [1]) was under 4.00, the pIC50 (MCF7 [2]) was 4.37 and the pIC50 [3] was 5.07.

For `COc1ccc(C(=O)/C(=C/C2CCCCC2)CN(C)C(=O)c2ccccc2)cc1`, the pIC50 (A549 [1]) was 4.16, the pIC50 (MCF7 [2]) was 4.49 and the pIC50 [3] was 4.49.

`C=C(C(=O)c1ccc(OC)cc1)C(OC(=O)c1ccccc1)c1c(F)c(F)c(F)c(F)c1F` (stereo not given) gave a pIC50 (A549 [1]) of 4.49, a pIC50 (MCF7 [2]) of 4.34 and a pIC50 [3] of 4.89.

For `COc1ccc(C(=O)/C(=C/c2ccc(Cl)cc2Cl)CC(C)C)cc1`, the pIC50 (A549 [1]) was 4.10, the pIC50 (MCF7 [2]) was under 4.00 and the pIC50 [3] was 4.84.

`COc1ccc(C(=O)/C(=C/c2ccc(Cl)cc2Cl)CC2CCCCC2)cc1` showed a pIC50 (A549 [1]) of under 4.00, a pIC50 (MCF7 [2]) of under 4.00 and a pIC50 [3] of 4.31.
